A selection: hits, their analogues and other compounds. The true share with any hit is near 2.6%.
esBAF inh: blocks esBAF chromatin remodeling in mouse ES cells; Bmi1-luciferase knock-in reporter, 24 h; 100% = twice the neutral-well signal; reporter increase, % at 12.5 µM; 350,000 tested, 2% active; AID 602393; in the data active = activation above about 40%; inconclusive = no clear call, values can overlap the other calls;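 also: 0% = median of the plate's neutral control wells and 100% = double that signal; a rise in the Bmi1 reporter signal indicates esBAF inhibition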
Xi reactivation: activators of X-chromosome reactivation in mouse fibroblasts; XiGFP mouse fibroblasts, % GFP-positive cells imaging, 3 d; cells co-treated with 5-aza-dC sensitizer; scaled so ellipticine positive control = 100%; activation, % at 7.58 µM; 360,000 tested, 0.055% active; AID 743238;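 active = mean normalized replicate activation at least 10% and every replicate at or above 10%; inconclusive = only one of the two criteria met; inactive = mean below 10% and not all replicates reach 10%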;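 also: 0% = median of on-plate neutral control wells and 100% = ellipticine 6 µM median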
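material = 68-5-11 XiGFP fibroblast line | medium = DMEM plus 5-aza-dC sensitizer | schedule = 3 days compound exposure | benchmarks = positive control ellipticine, 6 µM final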
Wnt act: Wnt/beta-catenin pathway activation | Wnt/beta-catenin reporter cell assay, activator, plate reader | activation, % at 9.35 µM | 300,000 tested, 1.2% active | AID 743398; in the data active = activation above about 30%, passing the limit was not always enough; inconclusive = no clear call, values can overlap the other calls;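 also: 0% = neutral control wells and 100% = positive control wells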
MITF TRPM1 HTS: MITF TRPM1 promoter activation in melanoma cells | SK-MEL-5 TRPM1-promoter luciferase, 24 h; % of positive control, neutral wells = 0 | activation, % at 12.5 µM | 300,000 tested, 0.75% active;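 active = mean activation of at least 80% with every replicate also reaching 80%; inconclusive = mean reaches 80% but some replicate falls short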;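 also: 0% = neutral control wells and 100% = parthenolide positive control wells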
Vif imaging: inhibitors of HIV Vif; AID 602346; 340,000 tested, 0.35% active; HEK293T cells, Vif self-association by quenched fluorescence, imaging, 24 h; inhibition, % at 7.49 µM; in the data active = inhibition above about 50%, passing the limit was not always enough; inconclusive = no clear call, values can overlap the other calls; inactive = below about 31%
An asterisk follows results filed as active.

Cc1ccsc1/C=N/Nc1nc(Cl)c(Cl)cc1Cl was read as esBAF inh inconclusive, Wnt act -8.6 and MITF TRPM1 HTS 19.5.
For O=C1c2ccccc2NC(c2ccccc2)N1Cc1ccco1 (stereo not drawn) the results were esBAF inh 62.5*, MITF TRPM1 HTS -2.2 and Vif imaging -0.4.
`COc1ccccc1C(=O)Nc1ccc2c3c(cccc13)CC2` gave esBAF inh 61.8*, Xi reactivation -0.1, MITF TRPM1 HTS 62.2 and Vif imaging -4.3.
`COc1cccc2cc(C(=O)OCC(=O)NC3CCCC(C)C3C)c(=O)oc12` (stereo not drawn) gave esBAF inh 63.5*, Xi reactivation 0.1, Wnt act -3.5, MITF TRPM1 HTS 55.9 and Vif imaging 26.1.
Screening O=C(Nc1ccc(N2CCOCC2)c(Cl)c1)c1ccc(Cl)cc1 returned esBAF inh 45.3*, Xi reactivation -0.1, Wnt act 18.8, MITF TRPM1 HTS 68.2 and Vif imaging 1.1.
O=C(Nc1cccnc1Cl)c1ccc2c(Cl)c3c(nc2c1)CCC3 was read as Xi reactivation -0.2, Wnt act inconclusive, MITF TRPM1 HTS 43.7 and Vif imaging -6.2.
O=C(Nc1ncccc1O)c1ccc2c(c1)OCCO2 was read as esBAF inh 10.2, Xi reactivation 0.0, Wnt act 99.3* and MITF TRPM1 HTS 21.4.
Screening O=C(C[C@H]1CC[C@H]2[C@@H](COC[C@H](O)CN2CC2CCCC2)O1)NCC1CC1 returned Xi reactivation 0.1.
For O=C(NCCC1=CCCCC1)c1cc(COc2c(F)cccc2F)on1 the results were esBAF inh 13.8, Xi reactivation -0.1, Wnt act 0.7, MITF TRPM1 HTS 15.7 and Vif imaging -4.6.
For CCn1nnnc1SCC(=O)c1ccc2c(c1)OCCO2 the results were esBAF inh inconclusive, Wnt act 12.4, MITF TRPM1 HTS 15.9 and Vif imaging -4.6.
Screening C[C@@H]1CN([C@H](C)CO)C(=O)Cc2cc(NC(=O)C3CC3)ccc2O[C@@H]1CN(C)Cc1ccccc1 returned esBAF inh 2.0 and Xi reactivation 0.0.
For Cc1ccc(C(=O)Nc2ccc(C(F)(F)F)n(C)c2=O)cc1 the results were Xi reactivation 0.0, Wnt act 53.7* and MITF TRPM1 HTS 23.1.
Screening O=C(OCC(=O)N1CCCCCC1)c1ccccc1Br returned esBAF inh 54.4*, Xi reactivation 0.3, Wnt act 13.8, MITF TRPM1 HTS 75.1 and Vif imaging 13.0.
CCOc1ccccc1-n1nnnc1SCC(=O)O was read as esBAF inh -7.1, Xi reactivation 0.0, Wnt act 36.4*, MITF TRPM1 HTS 4.9 and Vif imaging 5.2.
Screening COc1ccc2cc(C[C@@H]3CC[C@@H](CO)O3)ccc2c1 returned esBAF inh 66.6*, Xi reactivation 0.0, Wnt act 21.2, MITF TRPM1 HTS 118.2* and Vif imaging -5.0.
Screening CCCN1[C@@H]2c3ccc(/C=C/c4ccccc4)c(=O)n3C[C@@H]2[C@@H](CO)[C@@H]1C(=O)N1CCOCC1 returned esBAF inh -0.2 and Xi reactivation 0.0.
For S=c1nc2ccccc2c2nc(-c3ccccc3Br)[nH]n12 the results were esBAF inh 6.6, Xi reactivation 0.0, Wnt act 3.9 and MITF TRPM1 HTS -10.9.
For CCOC(=O)c1nn(-c2ccc(Cl)cc2)cc1O the results were esBAF inh 64.8*, Wnt act inconclusive, MITF TRPM1 HTS 101.3* and Vif imaging -1.2.
CC(C)NC(=O)N(C)C[C@H]1Oc2c(NC(=O)c3nc4ccccc4s3)cccc2C(=O)N([C@H](C)CO)C[C@@H]1C was read as esBAF inh 8.1 and Xi reactivation 1.7.
O=C(NCC1CC1)c1ccc2c3n(nc2c1)-c1ccccc1CO3 was read as esBAF inh 4.5, Xi reactivation 0.0, Wnt act 45.9*, MITF TRPM1 HTS 44.4 and Vif imaging -3.1.
For COc1cc2cnc(-c3ccccc3)cc2cc1OC the results were esBAF inh 33.0, Xi reactivation 0.1, Wnt act 3.7, MITF TRPM1 HTS 12.9 and Vif imaging 2.0.
O=C(CSc1nnc(-c2ccco2)o1)NC1CCCCC1 was read as esBAF inh 1.6, Wnt act -4.7 and Vif imaging 2.9.
For Oc1ccccc1-c1cc(-c2ccc(F)cc2)n[nH]1 the results were esBAF inh -6.4, Xi reactivation 0.1, Wnt act 53.4*, MITF TRPM1 HTS 36.2 and Vif imaging 11.1.
`O=C1Cn2c(nc3ccccc32)-c2ccccc2N1` gave esBAF inh 13.2, MITF TRPM1 HTS 4.0 and Vif imaging -6.4.
`COC(=O)c1c(-c2ccc(S(C)(=O)=O)cc2)sc2ccc(OC)cc12` gave esBAF inh 59.5*, Xi reactivation 0.0, Wnt act 46.7*, MITF TRPM1 HTS 106.6* and Vif imaging -6.6.
Screening COC(=O)c1ccc(NC(=O)Nc2cccc(F)c2)cc1 returned esBAF inh 70.3*, Xi reactivation 0.1, MITF TRPM1 HTS 46.4 and Vif imaging -7.5.
Screening Cc1ccc(S(=O)(=O)Nc2cccc3c2O[C@@H](CN(C)Cc2ccc(C(F)(F)F)cc2)[C@H](C)CN([C@@H](C)CO)C3=O)cc1 returned esBAF inh 1.4 and Xi reactivation -1.2.
C[C@@H]1CN([C@@H](C)CO)C(=O)c2cccc(NS(=O)(=O)c3ccc(F)cc3)c2O[C@H]1CN(C)S(=O)(=O)c1ccccc1 was read as esBAF inh -0.7 and Xi reactivation -0.8.
Screening CCc1ccc(OCC(=O)O/N=C(\N)c2ccncc2)c(Br)c1 returned esBAF inh 95.5*, Xi reactivation -0.1, Wnt act 31.4*, MITF TRPM1 HTS 103.4* and Vif imaging -0.6.
For COc1cc(/C=C/C(=O)O)ccc1S(=O)(=O)N1CCCc2ccccc21 the results were Xi reactivation 0.0, Wnt act -4.9, MITF TRPM1 HTS -4.0 and Vif imaging 96.2*.
Screening COC(=O)Cn1c(SCc2ccccc2)nc2ccccc21 returned esBAF inh 48.5*, MITF TRPM1 HTS 41.5 and Vif imaging 0.5.
For CN(C)c1cccc(C(=O)OCC(=O)N(Cc2ccccc2)C2CCS(=O)(=O)C2)c1 (stereo not drawn) the results were esBAF inh 46.5*, Xi reactivation 0.0, Wnt act -1.8, MITF TRPM1 HTS 5.7 and Vif imaging -4.9.
CCOC(=O)c1ccc(NC(=O)CC2SCCNC2=O)cc1 (stereo not drawn) was read as esBAF inh 22.4, Wnt act 40.5* and Vif imaging -3.2.
`Cc1cc(/C=C(\C#N)C(=O)Nc2ccccc2)c(C)n1-c1cccnc1` gave Xi reactivation 0.1, Wnt act -5.1, MITF TRPM1 HTS 55.8 and Vif imaging 1.7.
For Cc1ccc(NC(=O)O/N=C/c2ccc(Br)cc2)cc1 the results were esBAF inh 7.6, Xi reactivation 0.1, Wnt act 3.8 and Vif imaging -3.6.

Assay outcomes: PubChem BioAssay, Broad Institute
